From ChEMBL document CHEMBL1133018, “Deltorphin II analogues with 6-hydroxy-2-aminotetralin-2-carboxylic acid in position 1” (J Med Chem, 2000)
*1 amine or outer side, *2 acyl side, *3 side chain or, on linkers, in order; H or OH if unused. Where a SMILES comes first, the peptide text is derived from it. [ ]: non-standard residue; d: D form. X1 = O=C([C@@]1(N[*:1])CCc2cc(O)ccc2C1)[*:2]; X2 = O=C([C@]1(N[*:1])CCc2cc(O)ccc2C1)[*:2]

Key:
[1] = target: T1, Delta-type opioid receptor (Rattus norvegicus, UniProt P33533); experiment: Binding affinities against delta 2 opioid receptor of rat brain using [3H]Ile5,6-deltorphin II as radioligand.
T1 sequence (P33533 whole entry): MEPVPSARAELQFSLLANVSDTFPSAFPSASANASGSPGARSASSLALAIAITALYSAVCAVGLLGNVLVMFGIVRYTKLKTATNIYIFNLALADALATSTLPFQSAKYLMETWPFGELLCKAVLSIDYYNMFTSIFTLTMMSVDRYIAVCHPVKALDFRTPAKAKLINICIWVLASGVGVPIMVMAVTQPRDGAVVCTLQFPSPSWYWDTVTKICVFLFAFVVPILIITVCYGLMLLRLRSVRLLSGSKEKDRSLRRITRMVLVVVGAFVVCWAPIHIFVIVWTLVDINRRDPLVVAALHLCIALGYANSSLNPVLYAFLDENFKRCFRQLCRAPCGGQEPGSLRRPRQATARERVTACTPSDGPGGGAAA
Method in brief: (§1)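 Wistar rat brain (minus cerebellum) membranes, 300-500 µg protein, 50 mM Tris-HCl pH 7.4. Displacement of [3H]pClPhe4-DPDPE (0.8 nM, 25 °C, 90 min) or [3H]Ile5,6-deltorphin II (0.5 nM, 35 °C, 45 min). Filtration, scintillation counting. Nonspecific binding defined with 10 µM naloxone. Ki as mean ± SEM of 3-5 runs in duplicate; Hill slopes also fitted.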

[2] = target: Delta-type opioid receptor (Rattus norvegicus) (UniProt P33533)
Chain of Delta-type opioid receptor (Rattus norvegicus) (P33533 whole entry): as above

Rattus norvegicus [3] = organism: Rattus norvegicus; experiment: Stimulation of [35S]GTP-gamma-S, binding at the concentration of 0.1 uM.; type: functional
Method in brief: (§2)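 Rat frontal cortex crude membranes, 10 µg protein, in 50 mM Tris-HCl with 1 mM EGTA, 3 mM MgCl2, 100 mM NaCl. Incubated with 30 µM GDP and 0.05 nM [35S]GTPγS, 1 h at 30 °C. Nonspecific binding taken with 10 µM unlabeled GTPγS. Filtered and counted. Stimulation expressed as % of specific binding, mean ± SEM of three triplicate experiments.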

[4] = target: T1, Delta-type opioid receptor; experiment: Binding affinities against Opioid receptor delta 1 of rat brain using [3H]p-Cl-Phe4-DPDPE as radioligand.; method in brief: as §1
Mu-type opioid receptor = Mu-type opioid receptor (Cavia porcellus, UniProt P97266); experiment: inhibitory concentration for inhibition of electrically induced smooth muscle contractions of GPI (guinea pig ileum) myenteric-plexus-longitudinal muscle strips.; type: functional, tissue-based
Chain of Mu-type opioid receptor (P97266 whole entry): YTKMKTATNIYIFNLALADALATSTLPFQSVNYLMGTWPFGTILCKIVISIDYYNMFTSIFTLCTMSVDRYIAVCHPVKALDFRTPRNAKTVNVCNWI
Method in brief: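 Longitudinal muscle-myenteric plexus strips from ileum of male guinea pigs (400-600 g), electrically stimulated under standard conditions. IC50 taken as 50% inhibition of twitch, mean ± SEM of 4-6 measurements. Where no IC50 was reached, % inhibition is given at 10^-6 or 10^-5 M (n = 4).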

[5] = target: Mu-type opioid receptor (Rattus norvegicus) (UniProt P33535)
Chain of Mu-type opioid receptor (Rattus norvegicus) (P33535 whole entry, looked up): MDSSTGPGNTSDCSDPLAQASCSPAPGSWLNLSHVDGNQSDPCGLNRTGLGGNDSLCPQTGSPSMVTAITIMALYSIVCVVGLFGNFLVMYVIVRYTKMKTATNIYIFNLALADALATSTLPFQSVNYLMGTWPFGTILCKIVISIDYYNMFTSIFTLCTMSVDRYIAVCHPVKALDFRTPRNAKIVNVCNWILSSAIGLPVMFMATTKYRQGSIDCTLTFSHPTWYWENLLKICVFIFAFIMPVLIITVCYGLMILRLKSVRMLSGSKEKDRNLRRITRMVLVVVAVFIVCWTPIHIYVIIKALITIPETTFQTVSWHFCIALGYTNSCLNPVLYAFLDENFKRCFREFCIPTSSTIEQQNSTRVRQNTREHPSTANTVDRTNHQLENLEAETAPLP

[6] = target: Delta-type opioid receptor (Rattus norvegicus) (UniProt P33533); remark: listed apart in the source
Rattus norvegicus [7] = organism: Rattus norvegicus; experiment: Stimulation of [35S]GTP-gamma-S, binding at the concentration of 1 uM.; type: functional; method in brief: as §2
[8] = target: Mu-type opioid receptor (Rattus norvegicus) (UniProt P33535); remark: listed apart in the source
[9] = target: Delta-type opioid receptor (Rattus norvegicus) (UniProt P33533); remark: listed apart in the source

Row | SMILES | Ki [1] [nM] | Hill coefficient [2] | Stimulation (Rattus norvegicus [3]) [%] | Ki [4] [nM] | IC50 (Mu-type opioid receptor) [nM] | Hill coefficient [5] | Hill coefficient [6] | Stimulation (Rattus norvegicus [7]) [%] | Hill coefficient [8] | Hill coefficient [9]
1 | CC[C@H](C)[C@H](NC(=O)[C@H](CCC(=O)O)NC(=O)[C@H](Cc1ccccc1)NC(=O)[C@H](C)NC(=O)[C@@]1(N)CCc2cc(O)ccc2C1)C(=O)N[C@H](C(=O)NCC(N)=O)[C@@H](C)CC (H-[X1]AFEIIG-NH2) | 0.34 | -0.34 | 155 | 0.16 | 5130 | -1.01 | -0.69 | – | – | –
2 | CC[C@H](C)[C@H](NC(=O)[C@H](CCC(=O)O)NC(=O)[C@H](Cc1ccccc1)NC(=O)[C@H](C)NC(=O)[C@]1(N)CCc2cc(O)ccc2C1)C(=O)N[C@H](C(=O)NCC(N)=O)[C@@H](C)CC (H-[X2]AFEIIG-NH2) | 1 | – | – | 0.94 | > 10000 | – | -0.5 | 136.9 | -1.09 | -0.42
